This passage reports Activity, inhibition and viability results from ChEMBL document CHEMBL3763092, “Design and synthesis of pyrrolobenzodiazepine-gallic hybrid agents as p53-dependent and -independent apoptogenic signaling in melanoma cells” (Eur J Med Chem, 2016).

Activity calls are given as the source filed them. The calls are words filed in the database; no cut-off is given here.

The subject of data set [1] is A-375. Briefly: Induction of reactive oxygen species generation in human A375 cells expressing p53 wild type assessed as increase in intracellular H2O2 level at 0.5 uM after 24 hrs by DCFH-DA staining based fluorescence analysis. The data set is classed as functional, cell-based. Summed up:
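A375 cells were treated with 0.5 µM for 0, 12 and 24 h and stained with DCFH-DA to detect intracellular H2O2.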

Data set [2] concerns A-375. Kind of data set: Induction of DNA lesion in human A375 cells expressing p53 wild type assessed as increase in 8-oxoguanine expression at 0.5 uM after 24 hrs by immunohistochemical analysis. In kind it is functional, cell-based. The method in brief: (§1)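 A375 cells on coverslips (1 × 10^4) were treated with 0.5 µM for 24 h. Cells were fixed in 4% formaldehyde for 5 min at 4 °C, permeabilized with 0.5% Triton X-100, and blocked with 5% BSA at 37 °C for 45 min. Primary antibodies were applied for 1 h at RT: mouse anti-p-ATR and anti-p-ATM 1:1000, anti-8-oxoguanine 1:250, COX IV and cytochrome c 1:1000. Secondary antibodies (rhodamine for 8-oxoguanine) followed for 30 min. DAPI counterstain.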

Data set [3] deals with A-375. Briefly: Induction of DNA damage in human A375 cells expressing p53 wild type assessed as increase in ATR/ATM activation at 0.5 uM after 24 hrs by immuohistochemistry analysis. The data set is classed as functional, cell-based. Summed up:
as §1

In data set [4] the test system is A-375. Kind of data set: Decrease in Cdc25c level in human A375 cells expressing p53 wild type at 0.5 uM after 24 hrs by western blot analysis. The data set is classed as functional, cell-based. Summed up: (§2)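 A375 cells were exposed to 0.5 µM for 24 h, and lysates were immunoblotted with specific antibodies (p53, Cdc25c, p-Chk1, Bcl-xL, PARP, caspase-3). GAPDH served as loading control. Three independent experiments.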

Data set [5] has as its system A-375. Briefly: Effect on cell cycle distribution in human A375 cells expressing p53 wild type assessed as number of cells at G2/M phase at 0.5 uM after 24 hrs by FACS analysis (reference value: 12.1 %). In kind it is functional. Background: In flow cytometry, cells or beads pass a laser one at a time.
Data set [6] deals with A-375. Kind of data set: Effect on cell cycle distribution in human A375 cells expressing p53 wild type assessed as number of cells at subG1 phase at 0.5 uM after 24 hrs by FACS analysis (reference value: 1 %). The data set is classed as functional.
The test system of data set [7] is A-375. Briefly: Induction of apoptosis in human A375 cells expressing p53 wild type assessed as increase in p53 levels at 0.5 uM after 24 hrs by western blot analysis. In kind it is functional, cell-based. Summed up: as §2
In general terms: Immunoblotting shows a protein as a band on a membrane.

The test system of data set [8] is A-375. Briefly: Induction of apoptosis in human A375 cells expressing p53 wild type assessed as increase in cleaved PARP levels at 0.5 uM after 24 hrs by western blot analysis. In kind it is functional, cell-based. Summed up: as §2
Data set [9] deals with A-375. Briefly: Induction of apoptosis in human A375 cells expressing p53 wild type assessed as decrease in bcl-xl mRNA level by RT- qPCR analysis. The data set is classed as functional, cell-based. The note with it: TDE = time-dependent effect. The method in brief:
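Quantitative real-time PCR on A375 cells over a time course, measuring p53, bax and bcl-xl mRNA normalized to GAPDH mRNA.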
(Real-time PCR tracks product formation cycle by cycle.)

Data set [10] relates to A-375. Kind of data set: Induction of apoptosis in human A375 cells expressing p53 wild type assessed as decrease in mitochondrial membrane potential at 0.5 uM after 12 hrs by DiOC6 dye based flow cytometry. In kind it is functional, cell-based. The method in brief:
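A375 cells were treated with 0.5 µM for 0, 12 and 24 h, labeled with DiOC6 and analyzed by flow cytometry. Three independent experiments.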

The subject of data set [11] is A-375. Briefly: Induction of apoptosis in human A375 cells expressing p53 wild type assessed as increase release of cytochrome c from mitochondria to cytosol at 0.5 uM after 24 hrs by immunofluorescence analysis. In kind it is functional, cell-based. The method in brief:
as §1

Data set [12] deals with RPMI-7951. Briefly: Induction of apoptosis in human RPMI7951 cells expressing p53 mutant assessed as increased release of cathepsin D to cytosol at 0.5 uM by immunofluorescent staining analysis. In kind it is functional, cell-based. Summed up:
(§3)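 RPMI7951 cells on coverslips (1 × 10^4) were treated with 0.5 µM for 24 h. Immunofluorescence steps: fixation in 4% formaldehyde, permeabilization with 0.5% Triton X-100, blocking with 5% BSA. Primary antibodies: rabbit anti-cathepsin D and mouse anti-LAMP-1 at 1:500, cytochrome c and COX IV at 1:1000, 1 h at RT. Secondary antibodies for 30 min. DAPI counterstain.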

Data set [13] deals with RPMI-7951. Kind of data set: Induction of apoptosis in human RPMI7951 cells expressing p53 mutant assessed as increased release of cytochrome c to cytosol at 0.5 uM by immunofluorescent staining analysis. The data set is classed as functional, cell-based. The method in brief: as §3
The subject of data set [14] is RPMI-7951. Kind of data set: Induction of apoptosis in human RPMI7951 cells expressing p53 mutant assessed as PARP cleavage at 0.5 uM after 24 hrs by western blot analysis. In kind it is functional, cell-based.
The next data set has as its system B16. Kind of data set: Induction of apoptosis in mouse B16 cells at 0.5 uM after 24 hrs by FITC-annexin V/PI staining based fluorescence microscopy. The data set is classed as functional, cell-based. Summed up:
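B16 cells were seeded on coverslips at 3 × 10^5 per well, allowed to attach for 24 h, then exposed to 0.5 µM for 24 h. After PBS washes, cells were stained with annexin V-FITC and PI (plus Hoechst33258) for at least 15 min at RT in the dark and viewed by fluorescence microscopy.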

For the next data set, the system named is Mus musculus. Briefly: Toxicity in ICR mouse xenografted with mouse B16 cells assessed as change in body weight at 2 to 4 mg/kg, iv. The data set is classed as organism-based. The following applies: in vivo. Summed up: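 Female ICR mice, seven weeks old, inoculated s.c. in the footpad with 1 × 10^6 B16 cells in 20 µl PBS. Once tumors reached a mean diameter of 4-7 mm (day 0), mice were randomized into groups of three and dosed i.v. at 0, 2, 4 mg/kg. Two perpendicular tumor diameters and body weight were taken at least 3 times weekly. T/C% was calculated from relative tumor volume; body weight is expressed as % of day 0. Statistics by t-test.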

In data set [15] the test system is A-375. Briefly: Cytotoxicity against human A375 cells expressing p53 wild type assessed as cell viability at 1 uM after 24 hrs by MTT assay. In kind it is functional. The following applies: A-375, 24 h, read-out: Activity. Summed up: (§4)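 Cells were exposed to compound at 1 µM for 24 h, then growth and viability were read by MTT assay. Media: A375 in DMEM; RPMI7951 and MCF-7 in MEM; A549 in RPMI1640; H1299 in DMEM-F12; all with 10% FCS and penicillin/streptomycin, at 37 °C and 5% CO2. Fibroblasts came from adult foreskin. DMSO stocks were 10 mM.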

Data set [16] is described as follows: Cytotoxicity against human RPMI7951 cells expressing p53 mutant assessed as cell viability at 1 uM after 24 hrs by MTT assay. In kind it is functional. The note with it: RPMI-7951, 24 h, read-out: Activity. Summed up:
as §4

The test system of the next data set is MCF7. Kind of data set: Cytotoxicity against human MCF7 cells expressing p53 wild type assessed as cell viability at 1 uM after 24 hrs by MTT assay. In kind it is functional. The following applies: MCF7, 24 h, read-out: Activity. Summed up: as §4
Data set [17] in a line: Cytotoxicity against p53 knockout human H1299 cells assessed as cell viability at 1 uM after 24 hrs by MTT assay. The note with it: NCI-H1299, 24 h, read-out: Activity. In kind it is functional. Summed up: as §4
The test system of data set [18] is A-375. Briefly: Cytotoxicity against human A375 cells expressing p53 wild type assessed as colony formation at 0.5 uM after 10 days by SRB assay. In kind it is functional, cell-based. Summed up:
(§5)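 Cells were seeded at 100 per well and treated from the second day. Medium containing 0.5 µM agent was renewed every 3 days. After 10 days of treatment, colonies were stained with SRB and photographed. Three independent experiments.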

Data set [19] concerns RPMI-7951. Kind of data set: Cytotoxicity against human RPMI7951 expressing p53 mutant cells assessed as colony formation at 0.5 uM after 10 days by SRB assay. The data set is classed as functional, cell-based. Summed up:
as §5

`COc1cc2c(cc1OCCCCOc1cc(OC)c(OC)c(OC)c1)N=C[C@@H]1CCCN1C2=O`: the outcome in the data set on A-375 [1], with A-375 [2], with A-375 [3], in the data set with A-375 [7], in the data set with A-375 [8] and with A-375 [10] was Active. Besides, the result in the data set with A-375 [11], in the data set on RPMI-7951 [12], in the data set on RPMI-7951 [13], in the data set with RPMI-7951 [14] and with B16 was Active. The inhibition entry in the data set with A-375 [4], in the data set on A-375 [18] and in the data set on RPMI-7951 [19] was “Active” each time. The Activity in the data set on A-375 [5] is 4.8%; in the data set with A-375 [6], 15.8%; in the data set with A-375 [9], “tde”; with Mus musculus, “Non-toxic”. In addition, the viability at 1 µM in the data set with A-375 [15] turned out to be 37.4%; in data set [16], 62.3%; in the data set with MCF7, 55.3%; in [17] it was 73%.
